Results taken from ChEMBL document CHEMBL4130515, “Identification of Privileged Antichlamydial Natural Products by a Ligand-Based Strategy” (J Nat Prod, 2017).
pIC50: −log10 of the molar value.

What was measured:
HL = experiment: (§1) Cytotoxicity against human HL cells assessed as cell viability at 50 uM after 72 hrs by resazurin dye based fluorescence assay relative to control; settings: hl, 72 h, 50 µM
Method in brief: (§2)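 HL cells grown overnight to confluence, then exposed to compound at 50 μM for 72 h at 37 °C, four parallel replicates. Read-out after 2 h with 20 μM resazurin in PBS, fluorescence at 570/590 nm (ex/em). Viability % is relative to cells in 0.25% DMSO medium. Usnic acid 50 μM as positive control.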

[1] = as §1; settings: HL cells, read-out: Activity; method in brief: as §2
Chlamydia pneumoniae [2] = experiment: Antichlamydial activity against Chlamydia pneumoniae K7 infected in HL cells assessed as chlamydial inhibition at 50 uM after 70 hrs by fluorescent microscopic analysis; format: functional
Method in brief: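 Confluent HL cells infected with C. pneumoniae K7 at MOI 0.3 in medium with 1 μg/mL cycloheximide, centrifuged 500 rpm 1 h, then held at 37 °C for 1 h. At 2 h, compound added at 50 μM or DMSO vehicle. After 70 h at 37 °C, inclusions stained and counted in four fields per coverslip under a fluorescence microscope (20×). Inhibition % is relative to mean vehicle counts.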

Chlamydia pneumoniae [3] = experiment: Antichlamydial activity against Chlamydia pneumoniae K7 infected in HL cells after 70 hrs by fluorescent microscopic analysis; format: functional, organism-based; settings: K7, HL, 70 h
Method in brief: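 HL cells grown to confluence, infected with C. pneumoniae K7 at MOI 0.3 in medium with 1 μg/mL cycloheximide, centrifuged 500 rpm 1 h, then 37 °C 1 h. At 2 h, inoculum replaced by cycloheximide medium with compound at 12 concentrations from 1 nM to 100 μM. Incubated 70 h at 37 °C, stained, and inclusions counted by fluorescence microscopy. Three runs; IC50 from variable-slope sigmoidal fit. Azithromycin 20 nM as positive control.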

| pIC50 (Chlamydia pneumoniae [3]) | Structure (SMILES) | Activity (HL) | viability at 72 h, 50 µM [1] [%] | inhibition at 50 µM (Chlamydia pneumoniae [2]) [%] |
| --- | --- | --- | --- | --- |
| – | O=c1cc(-c2ccccc2)oc2cc(O)cc(O)c12 [CHRYSIN] | Toxic | – | – |
| – | COc1ccc2ccc(=O)oc2c1CC=C(C)C [OSTHOLE] | Toxic | – | – |
| 4.45 | OC1c2ccccc2N=C2CCCN21 (stereo not given) [PEGANOLE] | – | 95.2 | 66.2 |
